Calls of active or inactive are those of the source. The calls are words filed in the database; no cut-off is given here.
Legend:
[1] = target: Mitogen-activated protein kinase 9 (Homo sapiens) (UniProt P45984); assay: Inhibition of partial length human JNK2 expressed in mammalian system at 1 uM
Outline: (§1)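 Single-point screen within a 97-kinase profiling panel, with the test compound at 1 µM.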

[2] = Cytotoxicity against human WI38 cells assessed as change in phenotypic response up to 50 uM; format: cell-based; details: wi-38
[3] = organism: Homo sapiens; assay: Inhibition of partial length human CDK11 expressed in bacterial system at 1 uM
Outline: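 Single-concentration screen within a 97-kinase profiling panel (KinomeEdge), with the compound tested at one fixed concentration across all panel kinases.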

[4] = system: MRC5; assay: Cytotoxicity against human MRC5 cells assessed as change in phenotypic response up to 50 uM; format: cell-based
[5] = target: Tyrosine-protein kinase BTK (Homo sapiens) (UniProt Q06187); assay: Inhibition of partial length human BTK expressed in mammalian system at 1 uM; outline: as §1
[6] = system: Mast/stem cell growth factor receptor Kit (Homo sapiens), P10721 [V559D,T670I]; assay: Inhibition of partial length human KIT V559D/T670I double mutant expressed in bacterial system at 1 uM
Outline: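 Single-concentration screen at 1 µM test concentration, run as part of a commercial binding/activity profiling panel covering 97 kinases.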

[7] = system: U2OS; assay: Antiproliferative activity against human U2OS cells assessed as change in phenotypic response measured after prolonged treatment; format: functional, cell-based
[8] = Cytotoxicity against human 293T cells assessed as change in phenotypic response up to 50 uM; format: cell-based; details: hek-293t
[9] = target: Dual specificity mitogen-activated protein kinase kinase 1 (Homo sapiens) (UniProt Q02750); assay: Inhibition of partial length human MEK1 expressed in mammalian system at 1 uM; outline: as §1
[10] = target: Serine/threonine-protein kinase Chk1 (Homo sapiens) (UniProt O14757); assay: Inhibition of partial length human CHEK1 expressed in bacterial system at 1 uM; outline: as §1
[11] = target: Epidermal growth factor receptor (Homo sapiens) (UniProt P00533); assay: Inhibition of partial length human EGFR expressed in bacterial system at 1 uM; outline: as §1
[12] = system: A549; assay: Antiproliferative activity against human A549 cells assessed as change in phenotypic response up to 50 uM; format: functional, cell-based
[13] = target: Cyclin-dependent kinase 2 (Homo sapiens) (UniProt P24941); assay: Inhibition of partial length human CDK2 expressed in bacterial system at 1 uM; outline: as §1
[14] = Half life in human plasma; format: ADME, cell-free
Outline: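 Plasma stability was measured in human and rat plasma, with half-life reported in hours.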

[15] = Half life in human liver microsomes; format: ADME
Outline: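 Incubated with human or mouse liver microsomes; the read-out was intrinsic clearance alongside half-life, given in hours.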

[16] = target: Activin receptor type-1B (Homo sapiens) (UniProt P36896); assay: Inhibition of partial length human ACVR1B expressed in bacterial system at 1 uM; outline: as §1
[17] = target: Proto-oncogene tyrosine-protein kinase Src (Homo sapiens) (UniProt P12931); assay: Inhibition of partial length human SRC expressed in bacterial system at 1 uM
Outline: (§2)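 Single-concentration screen across a panel of 97 kinases, with the test compound at 1 uM.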

[18] = target: Tyrosine-protein kinase receptor UFO (Homo sapiens) (UniProt P30530); assay: Inhibition of partial length human AXL expressed in bacterial system at 1 uM; outline: as §1
[19] = system: SW480; assay: Antiproliferative activity against human SW480 cells assessed as change in phenotypic response up to 50 uM; format: functional, cell-based
[20] = target: Casein kinase I isoform delta (Homo sapiens) (UniProt P48730); assay: Inhibition of partial length human CSNK1D expressed in bacterial system at 1 uM; outline: as §1
[21] = Intrinsic clearance in mouse liver microsomes; format: ADME
[22] = target: Serine/threonine-protein kinase PLK1 (Homo sapiens) (UniProt P53350); assay: Inhibition of partial length human PLK1 expressed in mammalian system at 1 uM; outline: as §2
Chain of Serine/threonine-protein kinase PLK1 (Homo sapiens) (P53350 whole entry): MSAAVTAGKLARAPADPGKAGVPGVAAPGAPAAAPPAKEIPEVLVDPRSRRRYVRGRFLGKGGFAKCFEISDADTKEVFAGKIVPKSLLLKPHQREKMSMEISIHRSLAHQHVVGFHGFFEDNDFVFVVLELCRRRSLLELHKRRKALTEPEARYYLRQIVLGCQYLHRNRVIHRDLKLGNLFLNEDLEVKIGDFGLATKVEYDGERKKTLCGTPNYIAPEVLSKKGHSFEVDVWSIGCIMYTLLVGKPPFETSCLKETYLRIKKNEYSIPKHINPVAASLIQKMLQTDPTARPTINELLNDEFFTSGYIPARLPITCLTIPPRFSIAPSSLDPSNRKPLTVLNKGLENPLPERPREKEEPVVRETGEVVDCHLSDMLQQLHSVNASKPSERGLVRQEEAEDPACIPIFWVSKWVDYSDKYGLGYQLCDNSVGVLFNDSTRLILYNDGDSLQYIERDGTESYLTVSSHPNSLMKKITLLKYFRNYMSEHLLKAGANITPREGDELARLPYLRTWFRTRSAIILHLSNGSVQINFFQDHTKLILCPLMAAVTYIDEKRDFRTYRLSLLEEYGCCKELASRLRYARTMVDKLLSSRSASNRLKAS

[23] = system: SAOS-2; assay: Antiproliferative activity against human Saos2 cells assessed as change in phenotypic response up to 50 uM; format: functional, cell-based
[24] = system: SW480; assay: Antiproliferative activity against human SW480 cells assessed as change in phenotypic response measured after prolonged treatment; format: functional, cell-based
[25] = target: Proto-oncogene tyrosine-protein kinase receptor Ret (Homo sapiens) (UniProt P07949); assay: Inhibition of partial length human RET expressed in bacterial system at 1 uM; outline: as §2
Chain of Proto-oncogene tyrosine-protein kinase receptor Ret (Homo sapiens) (P07949 whole entry): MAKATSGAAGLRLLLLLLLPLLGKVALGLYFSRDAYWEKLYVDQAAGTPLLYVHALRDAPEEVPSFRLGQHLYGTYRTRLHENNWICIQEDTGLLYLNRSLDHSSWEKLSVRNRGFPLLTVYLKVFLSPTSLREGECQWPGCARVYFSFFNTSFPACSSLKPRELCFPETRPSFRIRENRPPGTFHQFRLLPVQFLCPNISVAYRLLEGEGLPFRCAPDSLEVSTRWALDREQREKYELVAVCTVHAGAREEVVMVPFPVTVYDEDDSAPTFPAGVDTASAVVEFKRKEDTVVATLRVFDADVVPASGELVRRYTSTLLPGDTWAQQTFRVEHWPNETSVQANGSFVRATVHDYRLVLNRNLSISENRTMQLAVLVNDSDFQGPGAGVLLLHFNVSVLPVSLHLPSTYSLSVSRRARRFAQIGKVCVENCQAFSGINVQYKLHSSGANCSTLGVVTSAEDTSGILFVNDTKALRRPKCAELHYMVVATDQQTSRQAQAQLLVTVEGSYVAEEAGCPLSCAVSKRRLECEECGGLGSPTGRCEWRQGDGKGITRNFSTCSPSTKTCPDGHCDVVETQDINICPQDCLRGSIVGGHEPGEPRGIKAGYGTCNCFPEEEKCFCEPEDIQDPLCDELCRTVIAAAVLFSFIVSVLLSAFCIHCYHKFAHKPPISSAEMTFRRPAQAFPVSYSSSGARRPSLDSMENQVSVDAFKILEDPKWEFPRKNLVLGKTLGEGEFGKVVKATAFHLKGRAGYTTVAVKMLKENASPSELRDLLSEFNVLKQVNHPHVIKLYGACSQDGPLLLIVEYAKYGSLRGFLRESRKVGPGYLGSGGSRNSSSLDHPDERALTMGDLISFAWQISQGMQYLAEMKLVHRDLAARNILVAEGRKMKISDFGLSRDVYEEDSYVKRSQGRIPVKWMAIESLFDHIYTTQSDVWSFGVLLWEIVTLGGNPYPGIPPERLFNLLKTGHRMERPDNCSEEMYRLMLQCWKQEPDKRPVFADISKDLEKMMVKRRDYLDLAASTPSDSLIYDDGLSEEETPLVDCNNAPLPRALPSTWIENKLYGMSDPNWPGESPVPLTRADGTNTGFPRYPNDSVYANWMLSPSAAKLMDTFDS

[26] = system: NCI-H460; assay: Antiproliferative activity against human NCI-H460 cells assessed as change in phenotypic response measured after prolonged treatment; format: functional, cell-based
[27] = target: Platelet-derived growth factor receptor alpha (Homo sapiens) (UniProt P16234); assay: Inhibition of partial length human PDGFRalpha expressed in mammalian system at 1 uM; outline: as §2
[28] = target: MAP/microtubule affinity-regulating kinase 3 (Homo sapiens) (UniProt P27448); assay: Inhibition of partial length human MARK3 expressed in bacterial system at 1 uM; outline: as §1
[29] = target: Angiopoietin-1 receptor (Homo sapiens) (UniProt Q02763); assay: Inhibition of partial length human TIE2 expressed in bacterial system at 1 uM; outline: as §2
[30] = Cytotoxicity against human WI38 cells assessed as change in phenotypic response measured after prolonged treatment; format: cell-based; details: wi-38
[31] = system: HMEC; assay: Cytotoxicity against human HMEC cells assessed as change in phenotypic response up to 50 uM; format: cell-based
[32] = target: Cyclin-dependent kinase 9 (Homo sapiens) (UniProt P50750); assay: Inhibition of partial length human CDK9 expressed in bacterial system at 1 uM; outline: as §1
Chain of Cyclin-dependent kinase 9 (Homo sapiens) (P50750 whole entry): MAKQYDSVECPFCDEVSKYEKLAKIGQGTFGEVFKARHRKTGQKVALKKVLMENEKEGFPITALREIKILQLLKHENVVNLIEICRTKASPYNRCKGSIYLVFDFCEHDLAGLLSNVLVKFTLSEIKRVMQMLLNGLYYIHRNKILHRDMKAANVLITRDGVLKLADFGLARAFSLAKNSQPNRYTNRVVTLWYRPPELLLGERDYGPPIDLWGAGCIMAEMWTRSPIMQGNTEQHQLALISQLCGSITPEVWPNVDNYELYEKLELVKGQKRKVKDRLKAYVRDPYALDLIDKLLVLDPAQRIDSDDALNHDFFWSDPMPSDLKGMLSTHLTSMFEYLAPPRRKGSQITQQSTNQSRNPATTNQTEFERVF

[33] = target: Dual specificity mitogen-activated protein kinase kinase 2 (Homo sapiens) (UniProt P36507); assay: Inhibition of partial length human MEK2 expressed in mammalian system at 1 uM; outline: as §2
[34] = target: Tyrosine-protein kinase ABL1 (Homo sapiens) (UniProt P00519); assay: Inhibition of partial length human ABL1 phosphorylation expressed in mammalian system at 1 uM; outline: as §1
Chain of Tyrosine-protein kinase ABL1 (Homo sapiens) (P00519 whole entry): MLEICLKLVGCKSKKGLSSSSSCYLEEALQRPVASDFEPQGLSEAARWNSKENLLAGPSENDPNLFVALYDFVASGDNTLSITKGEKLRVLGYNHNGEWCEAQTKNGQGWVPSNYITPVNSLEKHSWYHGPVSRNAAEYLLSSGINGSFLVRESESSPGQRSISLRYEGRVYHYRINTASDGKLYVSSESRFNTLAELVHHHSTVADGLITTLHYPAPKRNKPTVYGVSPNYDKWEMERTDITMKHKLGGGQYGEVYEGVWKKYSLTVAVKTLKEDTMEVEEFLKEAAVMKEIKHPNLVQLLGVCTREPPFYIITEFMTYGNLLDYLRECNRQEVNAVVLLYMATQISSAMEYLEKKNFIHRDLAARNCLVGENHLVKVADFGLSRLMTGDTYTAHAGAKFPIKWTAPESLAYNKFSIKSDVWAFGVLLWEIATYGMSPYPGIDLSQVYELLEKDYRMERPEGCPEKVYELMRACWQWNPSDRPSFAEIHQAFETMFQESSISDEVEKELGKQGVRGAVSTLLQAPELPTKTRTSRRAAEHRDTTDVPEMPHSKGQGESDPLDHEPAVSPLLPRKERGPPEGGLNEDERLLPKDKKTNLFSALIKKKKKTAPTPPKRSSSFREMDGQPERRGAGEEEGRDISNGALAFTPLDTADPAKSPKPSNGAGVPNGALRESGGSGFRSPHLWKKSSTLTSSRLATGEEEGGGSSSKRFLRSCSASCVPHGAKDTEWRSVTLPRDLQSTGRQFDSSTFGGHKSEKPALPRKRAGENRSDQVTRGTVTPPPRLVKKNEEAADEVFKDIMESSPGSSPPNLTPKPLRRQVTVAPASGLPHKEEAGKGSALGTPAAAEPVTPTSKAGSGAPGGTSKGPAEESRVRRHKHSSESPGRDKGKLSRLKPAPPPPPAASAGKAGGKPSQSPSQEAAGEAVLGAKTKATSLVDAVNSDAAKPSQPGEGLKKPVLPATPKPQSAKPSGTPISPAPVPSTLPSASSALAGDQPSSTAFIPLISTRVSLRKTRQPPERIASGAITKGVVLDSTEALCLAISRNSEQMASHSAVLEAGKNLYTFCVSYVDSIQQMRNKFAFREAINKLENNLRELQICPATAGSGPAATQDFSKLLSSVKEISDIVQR

[35] = target: Dual specificity tyrosine-phosphorylation-regulated kinase 1B (Homo sapiens) (UniProt Q9Y463); assay: Inhibition of partial length human DYRK1B expressed in bacterial system at 1 uM; outline: as §1
Chain of Dual specificity tyrosine-phosphorylation-regulated kinase 1B (Homo sapiens) (Q9Y463 whole entry, looked up): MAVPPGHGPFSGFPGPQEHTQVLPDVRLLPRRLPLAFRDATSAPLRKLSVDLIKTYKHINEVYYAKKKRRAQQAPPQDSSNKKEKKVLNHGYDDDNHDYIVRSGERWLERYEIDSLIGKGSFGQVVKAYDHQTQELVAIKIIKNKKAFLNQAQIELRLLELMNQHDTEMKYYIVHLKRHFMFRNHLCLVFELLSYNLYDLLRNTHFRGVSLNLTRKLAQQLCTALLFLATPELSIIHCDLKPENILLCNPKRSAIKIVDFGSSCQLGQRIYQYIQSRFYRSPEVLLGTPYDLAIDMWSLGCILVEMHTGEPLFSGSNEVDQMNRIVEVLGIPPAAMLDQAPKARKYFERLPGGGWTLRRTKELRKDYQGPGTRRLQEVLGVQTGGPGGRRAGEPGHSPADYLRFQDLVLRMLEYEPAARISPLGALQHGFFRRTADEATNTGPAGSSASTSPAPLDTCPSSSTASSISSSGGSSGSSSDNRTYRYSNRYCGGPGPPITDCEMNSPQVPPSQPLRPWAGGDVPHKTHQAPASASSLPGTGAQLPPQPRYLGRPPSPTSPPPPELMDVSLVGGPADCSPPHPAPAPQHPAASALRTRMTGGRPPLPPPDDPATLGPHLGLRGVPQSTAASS

[36] = system: MDA-MB-231; assay: Antiproliferative activity against human MDA-MB-231 cells assessed as change in phenotypic response measured after prolonged treatment; format: functional, cell-based
[37] = system: HCT-116; assay: Antiproliferative activity against human HCT116 cells assessed as change in phenotypic response up to 50 uM; format: functional, cell-based
[38] = system: SAOS-2; assay: Antiproliferative activity against human Saos2 cells assessed as change in phenotypic response measured after prolonged treatment; format: functional, cell-based
[39] = system: U2OS; assay: Antiproliferative activity against human U2OS cells assessed as change in phenotypic response up to 50 uM; format: functional, cell-based
[40] = system: Serine/threonine-protein kinase B-raf (Homo sapiens), P15056 [V600E]; assay: Inhibition of partial length human BRAF V600E mutant expressed in mammalian system at 1 uM; outline: as §1
[41] = target: Platelet-derived growth factor receptor beta (Homo sapiens) (UniProt P09619); assay: Inhibition of partial length human PDGFRbeta expressed in bacterial system at 1 uM; outline: as §2
Chain of Platelet-derived growth factor receptor beta (Homo sapiens) (P09619 whole entry): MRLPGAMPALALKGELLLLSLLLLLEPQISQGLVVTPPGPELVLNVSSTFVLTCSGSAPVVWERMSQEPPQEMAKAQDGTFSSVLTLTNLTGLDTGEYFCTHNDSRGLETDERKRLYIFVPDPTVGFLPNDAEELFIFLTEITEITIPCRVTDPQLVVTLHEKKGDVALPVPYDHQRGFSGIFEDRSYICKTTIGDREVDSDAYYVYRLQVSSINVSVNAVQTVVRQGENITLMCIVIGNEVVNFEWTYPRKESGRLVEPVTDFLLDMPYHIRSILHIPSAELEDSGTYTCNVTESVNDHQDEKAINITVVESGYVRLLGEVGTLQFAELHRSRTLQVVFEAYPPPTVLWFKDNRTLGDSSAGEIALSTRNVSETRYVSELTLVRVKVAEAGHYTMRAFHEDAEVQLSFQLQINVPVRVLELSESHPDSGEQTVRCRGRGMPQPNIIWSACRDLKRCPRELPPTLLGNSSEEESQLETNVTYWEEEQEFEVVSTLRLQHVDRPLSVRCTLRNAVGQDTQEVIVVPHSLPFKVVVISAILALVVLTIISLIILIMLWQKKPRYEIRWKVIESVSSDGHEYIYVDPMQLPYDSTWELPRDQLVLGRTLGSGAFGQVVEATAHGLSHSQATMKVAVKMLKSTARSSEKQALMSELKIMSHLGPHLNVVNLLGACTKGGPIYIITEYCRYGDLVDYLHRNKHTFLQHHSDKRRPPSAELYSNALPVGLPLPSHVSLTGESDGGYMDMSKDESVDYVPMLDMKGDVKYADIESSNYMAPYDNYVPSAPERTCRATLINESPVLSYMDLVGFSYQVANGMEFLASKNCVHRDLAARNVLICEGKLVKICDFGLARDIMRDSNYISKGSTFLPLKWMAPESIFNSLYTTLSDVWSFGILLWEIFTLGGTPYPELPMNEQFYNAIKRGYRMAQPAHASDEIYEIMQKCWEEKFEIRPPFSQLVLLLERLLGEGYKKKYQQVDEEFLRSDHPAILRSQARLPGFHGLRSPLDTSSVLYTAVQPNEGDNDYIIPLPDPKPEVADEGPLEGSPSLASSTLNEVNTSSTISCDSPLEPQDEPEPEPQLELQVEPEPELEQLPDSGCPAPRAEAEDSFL

[42] = target: Bone morphogenetic protein receptor type-2 (Homo sapiens) (UniProt Q13873); assay: Inhibition of partial length human BMPR2 expressed in mammalian system at 1 uM; outline: as §1
[43] = target: Mitogen-activated protein kinase 10 (Homo sapiens) (UniProt P53779); assay: Inhibition of partial length human JNK3 expressed in mammalian system at 1 uM; outline: as §1

Cc1cnc(N)nc1OCC(C)(C)CO
inhibition [1]: inactive
Activity [2]: Non-toxic
inhibition [3]: inactive
Activity [4]: Non-toxic
inhibition [5]: inactive
inhibition [6]: inactive
Activity [7]: inactive
Activity [8]: Non-toxic
inhibition [9]: inactive
inhibition [10]: inactive
inhibition [11]: inactive
Activity [12]: inactive
inhibition [13]: inactive
half-life [14]: 58 h
half-life [15]: 5.5 h
inhibition [16]: inactive
inhibition [17]: inactive
inhibition [18]: inactive
Activity [19]: inactive
inhibition [20]: inactive
CLH [21]: 60 µL/min/mg
inhibition [22]: inactive
Activity [23]: inactive
Activity [24]: inactive
inhibition [25]: inactive
Activity [26]: inactive
inhibition [27]: inactive
inhibition [28]: inactive
inhibition [29]: inactive
Activity [30]: Non-toxic
Activity [31]: Non-toxic
inhibition [32]: inactive
inhibition [33]: inactive
inhibition [34]: inactive
inhibition [35]: inactive
Activity [36]: inactive
Activity [37]: inactive
Activity [38]: inactive
Activity [39]: inactive
inhibition [40]: inactive
inhibition [41]: inactive
inhibition [42]: inactive
inhibition [43]: inactive

From ChEMBL document CHEMBL3779767, “Identification of potent and selective MTH1 inhibitors” (Bioorg Med Chem Lett, 2016)
